Columns and labels:
[1] = Cytotoxicity against mouse EAC cells assessed as non-viable cells at 25 ug/ml after 2 hrs by trypan blue exclusion assay; type: functional, Ehrlich
Procedure, shortened: (§1)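 EAC cells drawn aseptically by needle aspiration of ascitic fluid from previously inoculated mice; suspension at 2.5 × 10^6 cells per ml. Test agents dissolved in DMSO (1 ml) at 100, 50, 25 and 10 µg, then diluted into the cell suspension. Incubation 2 h at 37 °C. Non-viable cell percentage counted by trypan blue exclusion. IC50 taken from the survival ratio versus concentration curve.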

[2] = Cytotoxicity against mouse EAC cells assessed as non-viable cells at 10 ug/ml after 2 hrs by trypan blue exclusion assay; type: functional, Ehrlich; procedure, shortened: as §1
[3] = Cytotoxicity against mouse EAC cells after 2 hrs by trypan blue exclusion assay; type: functional, cell-based; details: Ehrlich; procedure, shortened: as §1
[4] = Cytotoxicity against mouse EAC cells assessed as non-viable cells at 50 ug/ml after 2 hrs by trypan blue exclusion assay; type: functional, Ehrlich; procedure, shortened: as §1
[5] = Cytotoxicity against mouse EAC cells assessed as non-viable cells at 100 ug/ml after 2 hrs by trypan blue exclusion assay; type: functional, Ehrlich; procedure, shortened: as §1

Row | Structure (SMILES) | Activity [1] [%] | Activity [2] [%] | IC50 [3] | Activity [4] [%] | Activity [5] [%]
1 | N#CC1=C(N)N(c2ccc(S(N)(=O)=O)cc2)C2=C(CCCC2)C1c1ccc(Cl)c(Cl)c1 (stereo not given) | 40 | 1 | 100 µg/mL | 50 | 50
2 | COc1ccc(C2C(C#N)=C(N)N(c3ccc(S(N)(=O)=O)cc3)C3=C2CCCC3)cc1 (stereo not given) | 90 | 50 | 22.9 µM | 100 | 100
3 | N#CC1=C(N)N(c2ccc(S(N)(=O)=O)cc2)C2=C(CCCC2)C1c1ccccc1 (stereo not given) | 10 | 5 | > 100 µg/mL | 20 | 30
4 | N#CC1=C(N)N(c2ccc(S(N)(=O)=O)cc2)C2=C(CCCC2)C1/C=C/c1ccccc1 (stereo not given) | 70 | 50 | 23.1 µM | 90 | 70
5 | COc1ccc2ccccc2c1C1C(C#N)=C(N)N(c2ccc(S(N)(=O)=O)cc2)C2=C1CCCC2 (stereo not given) | 10 | 5 | 100 µg/mL | 10 | 50
6 | N#CC1=C(N)N(c2ccc(S(N)(=O)=O)cc2)C2=C(CCCC2)C1c1cccs1 (stereo not given) | 5 | 0 | > 100 µg/mL | 10 | 20
7 | COc1cc(C2C(C#N)=C(N)N(c3ccc(S(N)(=O)=O)cc3)C3=C2CCCC3)ccc1O (stereo not given) | 2 | 0 | 100 µg/mL | 30 | 50
8 | COc1ccccc1C1C(C#N)=C(N)N(c2ccc(S(N)(=O)=O)cc2)C2=C1CCCC2 (stereo not given) | 40 | 30 | 115 µM | 50 | 100
9 | N#CC1=C(N)N(c2ccc(S(N)(=O)=O)cc2)C2=C(CCCC2)C1c1ccc(Cl)cc1Cl (stereo not given) | 50 | 0 | 105 µM | 50 | 70
10 | N#CC1=C(N)N(c2ccc(S(N)(=O)=O)cc2)C2=C(CCCC2)C1c1c(O)ccc2ccccc12 (stereo not given) | 5 | 10 | 100 µg/mL | 20 | 50
11 | Cc1ccc(C2C(C#N)=C(N)N(c3ccc(S(N)(=O)=O)cc3)C3=C2CCCC3)cc1 (stereo not given) | 30 | 20 | 85.7 µM | 80 | 90
12 | COc1cc(OC)c(C2C(C#N)=C(N)N(c3ccc(S(N)(=O)=O)cc3)C3=C2CCCC3)cc1OC (stereo not given) | 0 | 0 | 101 µM | 50 | 100
13 | CCOc1cc(C2C(C#N)=C(N)N(c3ccc(S(N)(=O)=O)cc3)C3=C2CCCC3)ccc1OC (stereo not given) | 5 | 0 | > 100 µg/mL | 5 | 10
14 | N#CC1=C(N)N(c2ccc(S(N)(=O)=O)cc2)C2=C(CCCC2)[C@@H]1c1ccc2c(c1)OCO2 | 100 | 100 | < 22.2 µM | 100 | 100
15 | N#CC1=C(N)N(c2ccc(S(N)(=O)=O)cc2)C2=C(CCCC2)C1c1ccccc1O (stereo not given) | 40 | 10 | 118 µM | 50 | 100
16 | COc1cccc2c1C(=O)c1c(O)c3c(c(O)c1C2=O)C[C@@](O)(C(=O)CO)C[C@@H]3O[C@H]1C[C@H](N)[C@H](O)[C@H](C)O1 [DOXORUBICIN] | 25 | 17 | 69.9 µM | 70 | 100
17 | N#CC1=C(N)N(c2ccc(S(N)(=O)=O)cc2)C2=C(CCCC2)C1c1ccccc1Cl (stereo not given) | 0 | 0 | > 100 µg/mL | 5 | 10
18 | COc1ccc(C2C(C#N)=C(N)N(c3ccc(S(N)(=O)=O)cc3)C3=C2CCCC3)c2ccccc12 (stereo not given) | 5 | 0 | > 100 µg/mL | 10 | 20
19 | N#CC1=C(N)N(c2ccc(S(N)(=O)=O)cc2)C2=C(CCCC2)C1c1cccc([N+](=O)[O-])c1 (stereo not given) | 1 | 0 | > 100 µg/mL | 2 | 12
20 | N#CC1=C(N)N(c2ccc(S(N)(=O)=O)cc2)C2=C(CCCC2)C1c1ccc(O)cc1 (stereo not given) | 42 | 20 | 82.9 µM | 60 | 100
21 | N#CC1=C(N)N(c2ccc(S(N)(=O)=O)cc2)C2=C(CCCC2)C1c1ccc([N+](=O)[O-])cc1 (stereo not given) | 5 | 0 | > 100 µg/mL | 10 | 20
22 | Cc1ccc(C2C(C#N)=C(N)N(c3ccc(S(N)(=O)=O)cc3)C3=C2CCCC3)o1 (stereo not given) | 10 | 0 | > 100 µg/mL | 10 | 30
